Results: PMC11303814 (Nature Communications, 2024)
Residue numbers refer to the chain shown, from its start.

Key:
Type in all cases: cell-based
rP2X7-Q143A/I214A = biological target: T1, rP2X7-Q143A/I214A (Rattus norvegicus, UniProt Q64663, I214A/Q143A); experiment: TEVC dose response; conditions: read-out: EC50 (apparent affinity), mean ± SD, triplicate
T1 sequence (Q64663 1-595 Q143A/I214A): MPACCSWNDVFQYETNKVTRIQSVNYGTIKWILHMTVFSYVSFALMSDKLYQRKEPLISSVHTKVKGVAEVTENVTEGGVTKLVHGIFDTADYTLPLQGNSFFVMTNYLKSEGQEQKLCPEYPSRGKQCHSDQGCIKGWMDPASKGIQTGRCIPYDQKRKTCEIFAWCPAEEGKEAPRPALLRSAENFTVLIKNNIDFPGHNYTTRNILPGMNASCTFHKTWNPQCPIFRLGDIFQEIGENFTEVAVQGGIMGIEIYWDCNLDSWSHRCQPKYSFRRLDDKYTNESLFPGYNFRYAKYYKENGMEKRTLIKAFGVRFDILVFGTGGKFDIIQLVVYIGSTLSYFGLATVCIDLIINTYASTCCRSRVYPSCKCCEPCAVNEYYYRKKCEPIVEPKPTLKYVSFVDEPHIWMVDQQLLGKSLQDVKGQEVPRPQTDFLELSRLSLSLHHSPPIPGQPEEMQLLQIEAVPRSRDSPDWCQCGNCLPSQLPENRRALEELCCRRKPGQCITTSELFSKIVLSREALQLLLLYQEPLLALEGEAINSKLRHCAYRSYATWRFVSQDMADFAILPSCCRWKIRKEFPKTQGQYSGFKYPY
In short: (§1)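 TEVC was run on Xenopus oocytes ~20 h after injection of wild-type or mutant rP2X7 mRNA, in pH 7.4 HEPES buffer with 0.1 mM flufenamic acid. Receptors were facilitated at 100 µM before recording. Dilution series: ATP 1.5 mM–2 µM (7 points), BzATP 300–0.14 µM (8 points). Responses were normalized to the largest concentration, fitted by nonlinear regression for EC50, and averaged across triplicates (mean ± SD).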

rP2X7-R125A [1] = biological target: T2, rP2X7-R125A (Rattus norvegicus, UniProt Q64663, R125A); experiment: TEVC dose response; conditions: read-out: EC50 (apparent affinity), mean ± SD, triplicate
T2 sequence (Q64663 1-595 R125A): T1 sequence (Q64663 1-595 Q143A/I214A) with R125A, A143Q, A214I
In short: as §1

rP2X7-R125A/Q143A = biological target: T3, rP2X7-R125A/Q143A (Rattus norvegicus, UniProt Q64663, Q143A/R125A); experiment: TEVC deactivation time; conditions: after 100 μM ATP or 10 μM BzATP
T3 sequence (Q64663 1-595 R125A/Q143A): T1 sequence (Q64663 1-595 Q143A/I214A) with R125A, A214I
In short: (§2)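 Xenopus oocytes injected with 50 nL of 10 ng/µL mutant rP2X7 mRNA, expressed ~20 h, clamped in pH 7.4 HEPES buffer with 0.1 mM flufenamic acid and EDTA. Currents were evoked by 100 µM ATP or 10 µM BzATP. τ is the time for current to return to 63% of baseline after agonist removal, from a one- or two-phase decay fit. Done in triplicate over first to third applications per oocyte; mean ± SD.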

rP2X7-R125A [2] = biological target: T2, rP2X7-R125A; experiment: TEVC deactivation time; conditions: after 100 μM ATP or 10 μM BzATP
In short: as §2

EC50 (rP2X7-Q143A/I214A) | EC50 (rP2X7-R125A [1]) | deactivation lifetime τ (rP2X7-R125A/Q143A) | deactivation lifetime τ (rP2X7-R125A [2]) | Compound
290 ± 20 µM | 41 ± 14 µM | 1.8 ± 0.1 s | 3.5 ± 0.6 s | Nc1ncnc2c1ncn2[C@@H]1O[C@H](COP(=O)(O)OP(=O)(O)OP(=O)(O)O)[C@@H](O)[C@H]1O [ATP]
49 ± 4 µM | 5 ± 1 µM | 2.5 ± 1.1 s | 18 ± 3.7 s | BzATP
